Screening results from PubChem BioAssay.
Shown are actives, neighbours in structure and some others; about 2.2% of the full set was active somewhere.
SKN-1 inh: inhibitors of C. elegans SKN-1. C. elegans VP596 Pgst-4::GFP/RFP ratio, acrylamide-induced, 24 h. inhibition, % at 21.8 µM. 360,000 compounds, 0.49% hits;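 active = interference check ratio from 0.5 to 1.5 plus GFP to RFP signal ratio inhibition reaching or exceeding a fixed threshold, cut at about 30% in these data, passing the limit was not always enough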
MT1-MMP act inh: MT1-MMP (human) activation inhibition; P50281; HT1080 RFP-PRO-GFP cells, GFP/RFP ratio fluorescence, overnight; percent of plate control window, DMSO zero; GFP/RFP ratio change, % at 20 µM; 360,000 compounds, 0.061% hits; AID 651647;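 active = GFP/RFP ratio change of at least 30% with cell ATP level not reduced by more than half and red fluorescence within 50% of control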
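system = RFP-PRO-GFP reporter HT1080 cells | dosing = 20 µM single dose, 1% DMSO | timing = overnight cell settling, then overnight compound exposure, 37 °C, 5% CO2 | read-out basis = GFP/RFP fluorescence ratio | controls = DMSO and RFP-L50D-GFP cell wells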
Neddylation inh: blocks human cullin neddylation; 360,000 compounds, 0.58% hits; AID 651699; TR-FRET cullin neddylation, biochemical; calls only at 25 µM; P61081+Q13564; in the data active = inhibition above about 36%
Target sequence (P61081 whole entry, looked up): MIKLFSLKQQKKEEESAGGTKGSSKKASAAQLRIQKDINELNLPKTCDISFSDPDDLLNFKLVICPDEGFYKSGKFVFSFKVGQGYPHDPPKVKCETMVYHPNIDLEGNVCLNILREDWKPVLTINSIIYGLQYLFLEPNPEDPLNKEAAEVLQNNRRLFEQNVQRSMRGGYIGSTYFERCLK
Target sequence (Q13564 whole entry, looked up): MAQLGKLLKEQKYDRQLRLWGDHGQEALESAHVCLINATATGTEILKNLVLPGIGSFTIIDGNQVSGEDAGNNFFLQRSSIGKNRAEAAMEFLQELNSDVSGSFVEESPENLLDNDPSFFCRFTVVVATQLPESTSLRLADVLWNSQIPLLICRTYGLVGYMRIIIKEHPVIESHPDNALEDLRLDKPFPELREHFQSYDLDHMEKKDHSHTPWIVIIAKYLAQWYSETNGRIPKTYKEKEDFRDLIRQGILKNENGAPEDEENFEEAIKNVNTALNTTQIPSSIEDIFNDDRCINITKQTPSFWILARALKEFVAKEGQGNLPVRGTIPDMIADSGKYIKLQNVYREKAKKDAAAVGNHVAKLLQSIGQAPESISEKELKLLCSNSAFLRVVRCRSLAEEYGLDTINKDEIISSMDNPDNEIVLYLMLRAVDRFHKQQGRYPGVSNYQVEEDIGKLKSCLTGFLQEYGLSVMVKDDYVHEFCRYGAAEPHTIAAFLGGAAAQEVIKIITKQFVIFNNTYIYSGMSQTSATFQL
DDE Tn6 FP inh: disrupts Tn6 cyclic peptide binding to fibrin D-Dimer-E complex; P02675; Fibrin DD(E) TRITC-Tn6 fluorescence polarization displacement; inhibition, % at 8.3 µM; 370,000 compounds, 0.21% hits;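 active = inhibition above a per-campaign cutoff: mean of compounds within control limits plus 3 SD, cut at about 15% in these data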
DDE Tn7 FP inh: inhibitors of Tn7 peptide binding to human fibrin DD(E). inhibition, % at 8.3 µM. 370,000 compounds, 0.13% hits. FP displacement of FITC-Tn7 peptide from fibrin DD(E); 0% = median of compound wells per plate. P02675;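 active = inhibition above the mean of compounds falling within the control limits plus 3 SD of them, cut at about 14% in these data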
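Test system – human fibrin DD(E) · Times – 10 min preincubation, 3 h with tracer, room temperature · Detection – fluorescence polarization of the labelled Tn7 tracer · Measure – percent inhibition normalized to high-control wells · Benchmarks – high control wells with 10 µM unlabelled Aha-Tn7 peptide (full inhibition) · Repeats – singlicate testing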
proKLK7 act: proKLK7 (human) activation, primary screen; activation, % at 7 µM; 370,000 compounds, 0.9% hits; P49862; AID 652039; purified proKLK7, EDANS-DABCYL substrate fluorescence; 100% is mature enzyme control, 0% vehicle;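 active = activation above the mean of all tested compounds plus 3 SD, computed per campaign excluding outliers beyond control limits, cut at about 13% in these data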
MT1-MMP conf: blocks activation of human MT1-MMP in validation testing; inhibition, % at 20 µM; HT1080 RFP-PRO-GFP cells, GFP and RFP fluorescence ratio, overnight; 200 compounds, 10% hits; shares compounds with MT1-MMP act inh;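 active = inhibition of at least 50% in the primary cell screen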
Neddyl inh conf: confirmation of human cullin neddylation inhibitors. 1,800 compounds, 13% hits. TR-FRET cullin neddylation biochemical assay. shares compounds with Neddylation inh. calls only at 25 µM; in the data active = inhibition above about 40%;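 also: neddylation substrate is the cullin 1 ring ligase complex with SKP2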
Tn6 DDE ctr: DD(E)-Tn6 binding inhibition, counter-screen; 680 compounds, 2% hits; shares compounds with DDE Tn6 FP inh; inhibition, % at 8.3 µM; Fibrin DD(E), TRITC-Tn6 fluorescence polarization displacement; 0% = median of compound wells, not DMSO; AID 720621;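 active = inhibition above the mean of test compounds lying between the control limits plus 3 SD of those, cut at about 14% in these data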
Tn6 DDE conf: confirmation of inhibitors of Tn6 binding to human fibrin DD(E); 680 compounds, 10% hits; shares compounds with DDE Tn6 FP inh; inhibition, % at 8.3 µM; FP displacement of TRITC-Tn6 peptide from DD(E); 0% = per-plate median of test wells;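 active = inhibition above the mean of compounds lying within the control limits plus 3 SD, cut at about 16% in these data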
Numbers stand for hits; - = inactive; . = not tested or not shown; + = active, no number.

SMILES	SKN-1 inh	MT1-MMP act inh	Neddylation inh	DDE Tn6 FP inh	DDE Tn7 FP inh	proKLK7 act	MT1-MMP conf	others
CCOc1ccc(NC(=O)Nc2ccc(Br)cn2)cc1	-	-	-	-	-	-	.
O=C(CN1CCCC1)N1CCCc2c1c(=O)oc1ccc(OCc3ccccc3)cc21	-	51	+	-	-	-	-
Cc1ccc(C(=O)Nc2ccc3c(c2)C(=O)N(CC2CCCO2)C3=O)cc1 (stereo unspecified)	-	-	+	-	-	-	.
Cc1noc(C)c1C(=O)NC1CCCc2ccccc21 (stereo unspecified)	-	-	-	-	-	-	.
Cc1cc2cc(CNC(=O)C3CCCC3)ccc2n1C	-	35	-	-	-	-	-
O=C1c2cccc(NCCCNCCO)c2C(=O)c2cccc(NCCCNCCO)c21	-	68	-	21	-	-	55	Tn6 DDE ctr=-;Tn6 DDE conf=32
c1csc(-c2nnc(SCc3cccc4ccccc34)o2)c1	.	.	.	-	-	-	.
COc1ccc(NC(=O)c2oc3ccccc3c2NC(=O)c2ccc(OC)c(OC)c2)c(OC)c1	-	-	.	-	-	-	.
O=C(O)CCN(Cc1ccccc1)S(=O)(=O)c1ccc(Cl)cc1F	-	-	-	15.6	-	-	.	Tn6 DDE ctr=-;Tn6 DDE conf=-
Cn1c(NC(=O)c2ccccc2)c(-c2cccs2)c(=O)c2ccccc21	-	-	-	-	-	-	.
CN(c1ccccc1)S(=O)(=O)c1ccc(Cl)c(C(=O)Nc2nc3ccccc3[nH]2)c1	-	-	-	-	-	-	.
O=C(O)CN1C(=O)/C(=C2\C(=O)N(Cc3ccccc3Cl)c3ccccc32)SC1=S	-	-	-	-	-	-	.
COc1ccc(OCc2cc(C(=O)N3CCCC(CO)C3)no2)c2ccccc12 (stereo unspecified)	-	-	-	-	-	-	.
O=Nc1c(-c2c(O)[nH]c3cc(Br)ccc23)[nH]c2ccccc12	-	77	-	-	-	-	70
CCOC(=O)C1CCCN(c2c(NCCc3ccc(C)cc3)c(=O)c2=O)C1 (stereo unspecified)	-	-	-	17	-	-	.	Tn6 DDE ctr=-;Tn6 DDE conf=-
O=C(O)c1ccc(N/N=C/c2cc3cc4c(cc3nc2Cl)OCCO4)cc1	-	.	+	-	-	-	.
COc1ccc(NC(=O)c2ccc(-c3ccc(C(C)=O)cc3)o2)cn1	-	-	+	-	-	-	.	Neddyl inh conf=-
Cc1cc2cc(CNS(=O)(=O)c3ccc4ccccc4c3)ccc2n1C	-	45	-	50	-	-	-	Tn6 DDE ctr=-;Tn6 DDE conf=20
CCCC(=O)OCC(=O)NC1CCCc2ccccc21 (stereo unspecified)	-	-	-	-	-	-	.
CCc1cc2c(NCc3ccco3)ncnc2s1	-	34	-	-	-	-	-
COC(=O)C1=C(C)N(C)C(=O)NC1c1cc2c(cc1[N+](=O)[O-])OCO2 (stereo unspecified)	-	-	.	-	-	-	.
CCN(CC)c1cc(C)c2cc(NC(=O)c3ccccc3OC)ccc2n1	-	-	+	-	-	-	.	Neddyl inh conf=-
O=c1[nH]nc(CNc2ccc(O)cc2)c2ccccc12	-	49	-	16	-	-	-	Tn6 DDE ctr=-;Tn6 DDE conf=-
O=S(=O)(NN=Cc1ccc(O)cc1O)c1cc(Cl)c(Cl)cc1Cl	-	-	-	-	-	-	.
OC1COC(c2ccccc2)OC1C1OC(c2ccccc2)OCC1O (stereo unspecified)	-	-	-	-	-	-	.
SMILES	SKN-1 inh	MT1-MMP act inh	Neddylation inh	DDE Tn6 FP inh	DDE Tn7 FP inh	proKLK7 act	MT1-MMP conf	others
C[N+]1=C(/C=C/Nc2ccccc2Cl)C(C)(C)c2ccccc21	-	52	-	-	-	-	-
Cc1cc2cc(CNC(=O)Cc3ccc([N+](=O)[O-])cc3)ccc2n1C	39	42	-	17	-	-	-	Tn6 DDE ctr=-;Tn6 DDE conf=-
COc1cc(OC)c2c(=O)cc(-c3ccccc3)oc2c1	-	-	.	-	-	-	.
Cc1ccc(-c2nnc(Nc3ccccc3)c3ccccc23)cc1S(=O)(=O)NCC1CCCO1 (stereo unspecified)	-	-	.	-	-	-	.
COc1cccc(NC(=S)NCc2ccc3c(c2)cc(C)n3C)c1	-	38	-	-	-	-	-
Cc1cccc(NC(=S)NCc2ccc3c(c2)cc(C)n3C)c1C	-	41	-	23	-	-	-	Tn6 DDE ctr=-;Tn6 DDE conf=-
Cc1ccc(/C=C/c2nc3sc(C(=O)O)c(C)c3c(=O)[nH]2)cc1[N+](=O)[O-]	-	-	-	-	-	-	.
Cc1ccc(Nc2nc(CSc3n[nH]c(N)n3)cs2)cc1	-	-	-	-	-	-	.
CCc1nc2ccc(C(=O)NCCCN3CCN(c4ccc(F)cc4)CC3)cc2nc1CC	-	-	-	-	-	-	.
CC1CCCN(C(=O)C2CCN(c3nc(-c4ccccc4)nc4c3CCC4)CC2)C1 (stereo unspecified)	-	-	-	-	-	-	.
c1ccc(Oc2ccc(-c3cc(NCCc4cccnc4)n4nccc4n3)cc2)cc1	-	-	.	-	-	-	.
COc1ccc(Nc2ccccc2N)cc1	-	31	-	-	-	-	51
O=C(NCCN1CCN(c2ccccc2)CC1)c1cccc(Br)c1	-	-	-	-	-	-	.
CN(N=Cc1ccc([N+](=O)[O-])cc1)c1ccccn1	47.7	-	-	-	-	-	.
COc1ccc2cc3cc(C(=O)N4CC(C)CC(C)C4)oc3nc2c1 (stereo unspecified)	-	-	-	.	.	.	.
COc1ccc(CCC(=O)Nc2sccc2C#N)cc1	.	.	.	-	-	-	.
c1ccc(Nc2cccc3c(Nc4ccccc4)cccc23)cc1	-	-	+	-	-	-	.	Neddyl inh conf=+
Cc1ccc(NC(=O)CNC(c2ccccc2)c2ccccc2)c(F)c1	-	-	-	-	-	-	.
C(#CC1CCCCC1)c1ccc2c(c1)COc1c3ccccc3nn1-2	-	-	-	-	-	-	.
CC1=NN(c2ccccc2)C(=O)/C1=C/C=C/c1ccc(N(C)C)cc1	-	55	-	-	-	-	-
